Active and inactive are the calls of the source.

For one series, the species on record is Homo sapiens. As to the kind of experiment: Induction of apoptosis in human MEC1 cells assessed as decrease in BCL-2 level up to 3 uM after 2 hrs by immunoblotting analysis. The class given is functional, cell-based. (In general: In western blotting, separated proteins are transferred to a membrane and probed.)
The nature of series [1]: Half life in beagle dog at 10 mg/kg, po by LC-MS/MS analysis. It counts as ADME, organism-based, Canis lupus familiaris. As to conditions: in vivo.
Series [2] is described as follows: Cmax in mouse at 3 mg/kg, iv by LC-MS/MS analysis. As to conditions: in vivo. Also on record: dose 3 mg/kg, route intravenous. It counts as ADME, organism-based.
Series [3] can be described thus: MRT (0 to infinity) in mouse at 3 mg/kg, iv by LC-MS/MS analysis. To be noted: in vivo. It counts as ADME, organism-based.
Series [4] can be described thus: Oral bioavailability in mouse at 10 mg/kg by LC-MS/MS analysis. The class given is ADME, organism-based. As to conditions: in vivo.
The next series concerns MV4-11. As to the kind of experiment: Antitumor activity against human MV4-11 cells xenografted in nu/nu mouse assessed as tumor growth inhibition at 10 to 30 mg/kg, po administered via gavage for 2 weeks measured every day during compound dosing. It counts as functional, organism-based. In outline: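 Female nu/nu mice, five weeks old, implanted subcutaneously in the right flank with 5 million MV4-11 cells in PBS/Matrigel 1:1. Daily oral gavage in 0.5% methylcellulose/0.4% Tween80 started at tumor volume 200–400 mm³, 10, 20 or 30 mg/kg/day or vehicle, 5 mice per group. Tumor volume (W²×L)/2 and body weight measured daily; mean ± SEM.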
For orientation: Xenograft models place foreign cells or tissue in a host animal.

The target of series [5] is Cytoplasmic tyrosine-protein kinase BMX (Homo sapiens) (UniProt P51813). Put plainly: Binding affinity to wild-type human full length BMX (M1 to H675 residues) expressed in bacterial expression system assessed as remaining unbound target protein level at 1000 nM by Kinomescan method relative to control. In outline:
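Single-point competition binding screen across a panel of 468 kinases and mutants, with the inhibitor at 1 μM. Binding is read out as percent of a DMSO control, and targets below 1 percent control were classed as strong binders.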

Series [6] deals with Protein-tyrosine kinase 6 (Homo sapiens) (UniProt Q13882). Put plainly: Binding affinity to wild-type human partial length BRK (L166 to T451 residues) expressed in bacterial expression system assessed as remaining unbound target protein level at 1000 nM by Kinomescan method relative to control. In a few lines:
(§1)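 KINOMEscan competition binding profile across a panel of 468 kinases and mutants, with the inhibitor tested at a single concentration of 1 μM. Binding is reported as percent of control, meaning signal relative to a DMSO control.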

Series [7] concerns the target Serine/threonine-protein kinase BRSK1 (Homo sapiens) (UniProt Q8TDC3). As to the kind of experiment: Binding affinity to wild-type human partial length BRSK1 (M1 to E754 residues) expressed in bacterial expression system assessed as remaining unbound target protein level at 1000 nM by Kinomescan method relative to control. In outline:
(§2)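 Profiled in a KINOMEscan binding panel with the inhibitor at a single concentration of 1 μM. Binding to each kinase was read out as percent of control, relative to a DMSO control. Strong binders were defined as those with a percent control value below 1.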

In series [8] the target is Casein kinase I isoform gamma-1 (Homo sapiens) (UniProt Q9HCP0). Put plainly: Binding affinity to wild-type human partial length CSNK1G1 (T15 to S353 residues) expressed in bacterial expression system assessed as remaining unbound target protein level at 1000 nM by Kinomescan method relative to control. In a few lines: as §1
Chain of Casein kinase I isoform gamma-1 (Homo sapiens) (Q9HCP0 whole entry, looked up, the tested form may be a part, canonical isoform): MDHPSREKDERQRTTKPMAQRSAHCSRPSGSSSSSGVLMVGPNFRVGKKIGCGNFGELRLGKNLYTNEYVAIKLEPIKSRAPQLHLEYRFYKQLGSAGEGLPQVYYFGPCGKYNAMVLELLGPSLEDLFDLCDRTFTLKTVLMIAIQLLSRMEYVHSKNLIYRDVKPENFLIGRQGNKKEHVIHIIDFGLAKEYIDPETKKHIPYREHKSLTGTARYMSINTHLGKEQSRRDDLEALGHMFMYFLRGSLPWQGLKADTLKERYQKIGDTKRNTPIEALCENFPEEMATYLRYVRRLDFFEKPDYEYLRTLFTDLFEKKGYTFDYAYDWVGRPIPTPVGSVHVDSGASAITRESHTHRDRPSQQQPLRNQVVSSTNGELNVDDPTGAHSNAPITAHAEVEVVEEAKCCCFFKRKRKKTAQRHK
The target of series [9] is Mast/stem cell growth factor receptor Kit (Homo sapiens) (UniProt P10721). Put plainly: Binding affinity to wild-type human partial length autoinhibited KIT (Y545 to D952 residues) expressed in mammalian expression system assessed as remaining unbound target protein level at 1000 nM by Kinomescan method relative to control.
Chain of Mast/stem cell growth factor receptor Kit (Homo sapiens) (P10721 whole entry, the tested form may be a part): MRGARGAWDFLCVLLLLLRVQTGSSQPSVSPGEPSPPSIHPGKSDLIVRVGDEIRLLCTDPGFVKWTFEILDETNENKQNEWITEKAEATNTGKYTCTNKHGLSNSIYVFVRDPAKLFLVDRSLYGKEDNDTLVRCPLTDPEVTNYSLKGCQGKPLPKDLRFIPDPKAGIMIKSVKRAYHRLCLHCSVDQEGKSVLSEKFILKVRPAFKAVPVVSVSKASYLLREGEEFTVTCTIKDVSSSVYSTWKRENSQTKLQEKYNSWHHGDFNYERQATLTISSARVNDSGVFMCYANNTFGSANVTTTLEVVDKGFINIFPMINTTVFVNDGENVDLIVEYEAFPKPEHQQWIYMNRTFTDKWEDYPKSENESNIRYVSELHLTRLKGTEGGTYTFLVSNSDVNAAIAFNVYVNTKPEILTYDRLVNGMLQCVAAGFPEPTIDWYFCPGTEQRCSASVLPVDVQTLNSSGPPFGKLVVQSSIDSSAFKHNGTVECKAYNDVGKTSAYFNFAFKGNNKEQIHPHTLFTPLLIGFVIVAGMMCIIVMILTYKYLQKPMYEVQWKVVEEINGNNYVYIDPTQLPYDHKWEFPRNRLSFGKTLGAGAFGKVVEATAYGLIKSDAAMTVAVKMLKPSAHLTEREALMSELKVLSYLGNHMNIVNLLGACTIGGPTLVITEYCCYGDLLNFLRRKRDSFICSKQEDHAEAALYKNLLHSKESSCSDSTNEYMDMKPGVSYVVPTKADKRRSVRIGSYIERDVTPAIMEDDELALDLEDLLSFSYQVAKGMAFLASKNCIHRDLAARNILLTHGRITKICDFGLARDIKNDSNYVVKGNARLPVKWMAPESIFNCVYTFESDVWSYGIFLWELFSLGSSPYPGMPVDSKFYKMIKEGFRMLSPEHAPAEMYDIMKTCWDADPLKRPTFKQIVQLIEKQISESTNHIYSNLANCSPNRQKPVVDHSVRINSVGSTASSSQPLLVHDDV
The target of series [10] is Serine/threonine-protein kinase MAK (Homo sapiens) (UniProt P20794). Put plainly: Binding affinity to wild-type human partial length MAK (M1 to P314 residues) expressed in bacterial expression system assessed as remaining unbound target protein level at 1000 nM by Kinomescan method relative to control.
The target of series [11] is Serine/threonine-protein kinase MARK1 (Homo sapiens) (UniProt Q9P0L2). As to the kind of experiment: Binding affinity to wild-type human partial length MARK1 (Q30 to T341 residues) expressed in bacterial expression system assessed as remaining unbound target protein level at 1000 nM by Kinomescan method relative to control. In outline:
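KINOMEscan binding panel of 468 kinases/mutants. Inhibitor was tested at a single concentration of 1 μM. Binding is reported as percent of control, defined relative to a DMSO control.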

Series [12] deals with Phosphatidylinositol 4-kinase beta (Homo sapiens) (UniProt Q9UBF8). As to the kind of experiment: Binding affinity to wild-type human full length PIK4CB (M1 to M828 residues) expressed in mammalian expression system assessed as remaining unbound target protein level at 1000 nM by Kinomescan method relative to control. In a few lines: as §2
Chain of Phosphatidylinositol 4-kinase beta (Homo sapiens) (Q9UBF8 2-816 limits assumed): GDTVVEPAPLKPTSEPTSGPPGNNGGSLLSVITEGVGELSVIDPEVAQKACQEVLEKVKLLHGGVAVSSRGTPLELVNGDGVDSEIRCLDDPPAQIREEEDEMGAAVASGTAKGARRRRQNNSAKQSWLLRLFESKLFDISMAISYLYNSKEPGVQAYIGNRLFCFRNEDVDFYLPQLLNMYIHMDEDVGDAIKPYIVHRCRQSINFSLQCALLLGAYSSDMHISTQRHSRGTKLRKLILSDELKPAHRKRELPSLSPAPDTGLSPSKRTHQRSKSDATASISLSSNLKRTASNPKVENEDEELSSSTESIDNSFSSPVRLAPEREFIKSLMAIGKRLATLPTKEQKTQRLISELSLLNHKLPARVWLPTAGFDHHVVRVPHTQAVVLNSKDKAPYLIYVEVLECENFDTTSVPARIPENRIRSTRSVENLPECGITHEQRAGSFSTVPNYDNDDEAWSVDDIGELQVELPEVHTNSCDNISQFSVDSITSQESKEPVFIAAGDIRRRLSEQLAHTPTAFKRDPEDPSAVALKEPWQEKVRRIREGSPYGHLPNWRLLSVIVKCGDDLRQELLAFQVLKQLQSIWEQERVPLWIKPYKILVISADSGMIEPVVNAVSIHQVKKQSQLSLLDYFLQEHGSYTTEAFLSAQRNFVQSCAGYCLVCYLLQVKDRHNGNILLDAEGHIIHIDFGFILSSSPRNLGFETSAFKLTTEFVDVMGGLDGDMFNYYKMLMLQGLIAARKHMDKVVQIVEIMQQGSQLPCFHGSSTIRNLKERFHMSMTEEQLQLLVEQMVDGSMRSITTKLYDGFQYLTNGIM
Series [13] concerns the target Serine/threonine-protein kinase pim-3 (Homo sapiens) (UniProt Q86V86). As to the kind of experiment: Binding affinity to wild-type human partial length PIM3 (G16 to A317 residues) expressed in bacterial expression system assessed as remaining unbound target protein level at 1000 nM by Kinomescan method relative to control.
Series [14] deals with Phosphatidylinositol 5-phosphate 4-kinase type-2 gamma (Homo sapiens) (UniProt Q8TBX8). As to the kind of experiment: Binding affinity to wild-type human partial length PIP5K2C (M1 to A421 residues) expressed in mammalian expression system assessed as remaining unbound target protein level at 1000 nM by Kinomescan method relative to control.
In series [15] the target is Protein kinase C theta type (Homo sapiens) (UniProt Q04759). As to the kind of experiment: Binding affinity to wild-type human partial length PRKCQ (L350 to S706 residues) expressed in bacterial expression system assessed as remaining unbound target protein level at 1000 nM by Kinomescan method relative to control.
Series [16] addresses Serine/threonine-protein kinase TAO2 (Homo sapiens) (UniProt Q9UL54). Put plainly: Binding affinity to wild-type human partial length TAOK2 (M1 to A320 residues) expressed in mammalian expression system assessed as remaining unbound target protein level at 1000 nM by Kinomescan method relative to control.
For series [17], the target named is Angiopoietin-1 receptor (Homo sapiens) (UniProt Q02763). As to the kind of experiment: Binding affinity to wild-type human partial length TIE2 (N804 to T1112 residues) expressed in bacterial expression system assessed as remaining unbound target protein level at 1000 nM by Kinomescan method relative to control.
Series [18] addresses Serine/threonine-protein kinase tousled-like 2 (Homo sapiens) (UniProt Q86UE8). As to the kind of experiment: Binding affinity to wild-type human partial length TLK2 (E424 to N749 residues) expressed in bacterial expression system assessed as remaining unbound target protein level at 1000 nM by Kinomescan method relative to control.
Series [19] addresses Activated CDC42 kinase 1 (Homo sapiens) (UniProt Q07912). As to the kind of experiment: Binding affinity to wild-type human partial length TNK2 (S159 to D474 residues) expressed in bacterial expression system assessed as remaining unbound target protein level at 1000 nM by Kinomescan method relative to control.
The target in series [20] is NT-3 growth factor receptor (Homo sapiens) (UniProt Q16288). As to the kind of experiment: Binding affinity to wild-type human partial length TRKC (Q531 to G825 residues) expressed in mammalian expression system assessed as remaining unbound target protein level at 1000 nM by Kinomescan method relative to control.
Chain of NT-3 growth factor receptor (Homo sapiens) (Q16288 32-839 limits assumed): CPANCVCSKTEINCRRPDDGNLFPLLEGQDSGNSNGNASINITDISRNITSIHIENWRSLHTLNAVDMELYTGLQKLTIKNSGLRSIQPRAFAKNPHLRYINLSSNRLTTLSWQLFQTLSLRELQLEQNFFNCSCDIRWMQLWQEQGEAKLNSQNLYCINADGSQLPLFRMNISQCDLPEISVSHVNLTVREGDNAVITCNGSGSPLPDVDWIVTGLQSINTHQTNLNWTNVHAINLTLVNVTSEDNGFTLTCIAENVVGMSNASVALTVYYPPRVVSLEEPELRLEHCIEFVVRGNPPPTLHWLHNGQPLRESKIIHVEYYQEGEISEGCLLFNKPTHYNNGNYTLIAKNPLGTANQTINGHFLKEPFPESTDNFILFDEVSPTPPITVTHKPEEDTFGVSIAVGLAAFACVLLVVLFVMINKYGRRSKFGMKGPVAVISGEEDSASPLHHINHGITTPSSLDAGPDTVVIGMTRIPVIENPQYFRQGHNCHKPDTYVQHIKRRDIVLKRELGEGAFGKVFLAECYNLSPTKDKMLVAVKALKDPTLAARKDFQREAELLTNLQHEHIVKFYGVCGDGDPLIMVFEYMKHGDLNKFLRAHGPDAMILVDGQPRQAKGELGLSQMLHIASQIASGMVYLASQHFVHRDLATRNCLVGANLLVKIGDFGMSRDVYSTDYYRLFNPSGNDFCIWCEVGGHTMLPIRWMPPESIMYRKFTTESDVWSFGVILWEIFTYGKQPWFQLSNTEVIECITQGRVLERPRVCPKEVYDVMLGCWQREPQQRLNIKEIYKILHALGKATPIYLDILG
The target in series [21] is Serine/threonine-protein kinase ULK1 (Homo sapiens) (UniProt O75385). As to the kind of experiment: Binding affinity to wild-type human partial length ULK1 (M1 to T309 residues) expressed in mammalian expression system assessed as remaining unbound target protein level at 1000 nM by Kinomescan method relative to control.
Chain of Serine/threonine-protein kinase ULK1 (Homo sapiens) (O75385 whole entry, the tested form may be a part): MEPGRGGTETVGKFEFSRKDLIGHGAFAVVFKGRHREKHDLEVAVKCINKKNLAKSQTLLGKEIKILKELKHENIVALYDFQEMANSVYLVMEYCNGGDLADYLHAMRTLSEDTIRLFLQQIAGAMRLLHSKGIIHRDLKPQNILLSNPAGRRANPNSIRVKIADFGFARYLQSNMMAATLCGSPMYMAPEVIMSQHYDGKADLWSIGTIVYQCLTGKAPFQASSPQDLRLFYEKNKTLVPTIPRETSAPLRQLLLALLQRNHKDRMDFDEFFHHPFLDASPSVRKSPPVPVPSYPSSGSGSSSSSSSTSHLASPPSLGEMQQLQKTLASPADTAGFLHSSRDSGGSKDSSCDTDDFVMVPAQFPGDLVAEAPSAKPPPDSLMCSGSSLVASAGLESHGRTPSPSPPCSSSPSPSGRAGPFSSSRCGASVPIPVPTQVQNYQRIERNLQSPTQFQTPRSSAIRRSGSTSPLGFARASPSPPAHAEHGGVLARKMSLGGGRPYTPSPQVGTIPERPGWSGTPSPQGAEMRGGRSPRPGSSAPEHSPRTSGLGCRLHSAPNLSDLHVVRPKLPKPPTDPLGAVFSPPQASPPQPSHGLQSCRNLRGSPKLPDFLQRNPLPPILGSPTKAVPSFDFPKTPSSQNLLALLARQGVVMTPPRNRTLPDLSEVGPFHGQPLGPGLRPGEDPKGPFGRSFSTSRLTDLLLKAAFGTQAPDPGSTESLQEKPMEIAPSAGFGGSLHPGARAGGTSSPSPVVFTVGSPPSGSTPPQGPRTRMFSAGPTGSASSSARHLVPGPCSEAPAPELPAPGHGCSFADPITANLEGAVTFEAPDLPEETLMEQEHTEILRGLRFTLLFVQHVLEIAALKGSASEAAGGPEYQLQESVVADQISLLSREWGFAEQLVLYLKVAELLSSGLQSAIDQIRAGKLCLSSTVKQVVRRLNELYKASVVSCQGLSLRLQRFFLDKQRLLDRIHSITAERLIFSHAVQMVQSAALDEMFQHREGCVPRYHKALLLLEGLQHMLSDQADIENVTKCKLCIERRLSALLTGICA

Chain of Serine/threonine-protein kinase MARK1 (Homo sapiens) (Q9P0L2 whole entry, looked up, the tested form may be a part): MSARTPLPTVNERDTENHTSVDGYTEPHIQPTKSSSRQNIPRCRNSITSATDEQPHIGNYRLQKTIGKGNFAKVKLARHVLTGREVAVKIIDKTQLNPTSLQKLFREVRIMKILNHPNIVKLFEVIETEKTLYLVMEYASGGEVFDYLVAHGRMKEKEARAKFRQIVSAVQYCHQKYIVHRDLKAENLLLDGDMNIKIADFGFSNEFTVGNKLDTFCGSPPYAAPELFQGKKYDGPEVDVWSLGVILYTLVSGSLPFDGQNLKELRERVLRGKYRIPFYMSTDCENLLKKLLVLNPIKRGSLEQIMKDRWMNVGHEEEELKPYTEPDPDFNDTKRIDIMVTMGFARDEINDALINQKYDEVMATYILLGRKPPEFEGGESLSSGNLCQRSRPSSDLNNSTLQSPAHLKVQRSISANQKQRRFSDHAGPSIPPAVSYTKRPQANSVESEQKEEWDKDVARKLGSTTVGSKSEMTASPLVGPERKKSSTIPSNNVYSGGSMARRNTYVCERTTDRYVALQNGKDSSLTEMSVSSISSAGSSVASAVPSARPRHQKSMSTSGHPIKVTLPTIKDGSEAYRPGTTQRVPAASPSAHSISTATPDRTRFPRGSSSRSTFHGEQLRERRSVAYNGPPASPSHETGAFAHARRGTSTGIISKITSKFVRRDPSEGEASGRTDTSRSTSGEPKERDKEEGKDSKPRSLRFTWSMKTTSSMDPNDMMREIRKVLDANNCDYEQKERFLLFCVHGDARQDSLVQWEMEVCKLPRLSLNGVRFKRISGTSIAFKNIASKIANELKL

Regarding `COCCN[C@H]1CC[C@H](Nc2cc(-c3csc(NCC4(C#N)CCOCC4)n3)c(Cl)cn2)CC1`, the outcome in the series filed under Homo sapiens was inactive. For the same compound, the half-life in series [1] is 20.4 h. Also, the Cmax in series [2] stood at 573 ng/mL. The compound further showed an MRT inf in [3] of 1.58 h. For the same compound, the bioavailability in [4] worked out at 45%. The TGI result with MV4-11 is “Active”. Moreover, the Activity in [5] is 92%; in series [6] it was 95%; in [7], 85%; in series [8] it was 93%; in series [9] it was 94%; in series [10] it was 100%. Also, the Activity in series [11] came out at 91%; in series [12], 100%; in [13] it was 65%; in series [14], 59%; in [15] it was 100%; in series [16], 60%. Besides, the Activity in series [17] was found to be 89%; in series [18], 99%; in series [19], 95%; in [20], 89%; in series [21], 100%.

For orientation: half-life means how long it takes for the measured level to halve. High values mean slow decline, low ones rapid decline. As usually defined, the Cmax is the peak of the concentration-time curve. As a reminder, the MRT inf is the average time that molecules of a dose stay in the body. In general, bioavailability refers to the share of a dose that reaches the circulation, judged against a reference dose that is usually intravenous. Lower therefore signals little systemic uptake.

These data come from ChEMBL document CHEMBL4261600 (Eur J Med Chem, 2018).
